In the library only some 1.5% were active in any assay of this set; here they are far more common.
CAL PDZ FP-1: human CAL PDZ-peptide interaction inhibition; hit rate 0.02% among 330,000; Q9HD26; inhibition, % at 20 µM; purified CAL PDZ, TMR-peptide fluorescence polarization, 1 h; AID 504414;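 active = highest replicate inhibition of at least 40%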;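 note: plate controls were DMSO neutral control wells for no effect and unlabeled competitor peptide control wells for full effect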
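Read-out basis: mP drop reported as inhibition | Assay system: Tagged CAL PDZ protein CerCALP, purified | Benchmarks: Unlabelled peptide for full inhibition, DMSO wells as neutral | Schedule: 1 h incubation at room temperature before polarization reading | Buffer or medium: Sodium phosphate/NaCl buffer pH 7.4 with TCEP, IgG, Thesit | Doses: Single point, 20 µM | Measured by: Fluorescence polarization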
CAL PDZ FP-2: blocks peptide binding to the human CAL PDZ domain; purified CAL PDZ, TMR-peptide fluorescence polarization, 1 h; inhibition, % at 24.9 µM; hit rate 0.92% among 300,000; Q9HD26; AID 602252;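 active = mean inhibition of at least 30% with at least half of replicates also reaching 30%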;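 note: 0% = DMSO neutral control and 100% = excess unlabeled competitor peptide PRC23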
Keap1 Nrf2 FP: inhibitors of human Keap1-Nrf2 protein-protein interaction | Keap1 Kelch-Nrf2 peptide fluorescence polarization, 1536-well | inhibition, % at 9.4 µM | hit rate 0.15% among 340,000; in the data active = inhibition above about 12%;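 note: human Keap1 Kelch domain with fluorescein labeled Nrf2 9mer peptide probe; 0% = neutral control wells and 100% = peptide positive control; higher means more block of Keap1 binding to Nrf2 peptide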
CaV13 ICDI inh: Disruptors of the CACNA1D IQ motif to Ca2+-dependent inactivation inhibitor domain association, primary screening, Förster resonance energy transfer in intact living … | HEK cells, CFP/YFP FRET ICDI-IQ, plate reader, 10 min; percent FRET-ratio fall versus neutral wells | inhibition, % at 12.3 µM | hit rate 0.098% among 340,000;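 active = mean replicate inhibition of at least 30% and at least 1% of replicates passing that level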;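 note: 0% = median of the neutral control wells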
LANA-H2A inh: blocks KSHV LANA binding to histone H2A/H2B; inhibition, % (no concentration beside the values); cell-free LANA-H2A/H2B peptide, fluorescence polarization; AID 2629; hit rate 0.6% among 320,000; Q9QR71; in the data active = inhibition mostly above about 10%, no sharp cut-off; inactive = mostly below about 6.7%
LANA DNA inh: KSHV C-LANA DNA binding inhibition. hit rate 0.078% among 340,000. MBP-C-LANA/FAM-LBS DNA binding, fluorescence polarization. inhibition, % at 9 µM;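 active = highest replicate inhibition at or above 60% at 9 µM, even if other replicates fall short; inactive = all replicates below 60% inhibition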;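 note: 0% = neutral control wells and 100% = 4 µM acridine orange control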
Active calls of the source: *; x = no result given; + = active, no number.

SMILES	CAL PDZ FP-1	CAL PDZ FP-2	Keap1 Nrf2 FP	CaV13 ICDI inh	LANA-H2A inh	LANA DNA inh
COc1ccc(Cn2c(=S)[nH]c3cc(OC)c(OC)cc3c2=O)cc1	1	0	-2	15	-3	0
NC(=O)c1ncn([C@@H]2O[C@H](C(=O)N[C@H](Cc3c[nH]c4ccccc34)C(=O)N3CCN(C(=O)C4CC4)CC3)[C@@H](O)[C@H]2O)n1	x	x	x	-9	x	x
CC1(CNC(=O)C(=O)NCC2(C)CO2)CO1 (centres undefined)	1	41*	1	-10	x	2
CCOC(=O)C1=C(C(=O)OCC)C2N(Cc3ccc(C#N)cc3)c3ccccc3[C@@]23C[C@@H](C(=O)OC)N(S(=O)(=O)c2c(C)noc2C)C3=N1 (some centres undefined)	x	x	x	-8	x	x
Cc1sc2nc(CSc3nnnn3-c3ccc(Cl)cc3)[nH]c(=O)c2c1C	0	0	-4	-5	x	3
Cc1cc(C)c(S(=O)(=O)n2ccc3ccccc32)c(C)c1	0	-1	-1	-4	-13	3
O=C(O)c1ccc(CNC(=O)c2ccccc2NC(=O)c2cccc([N+](=O)[O-])c2)cc1	0	16	3	4	-2	0
C[C@H](CO)N1C[C@H](C)[C@@H](CN(C)C(=O)Nc2ccccc2)Oc2ccc(NC(=O)Nc3ccccc3)cc2C1=O	-2	-8	-3	-3	-367	0
CNNC(=S)NC1CC2CC1C1C=CCC21 (centres undefined)	0	x	3	41*	-2	-1
CN(c1ccccc1)S(=O)(=O)c1cccc(C(=O)NCCc2c[nH]c3ccccc23)c1	9	59*	1	-16	-6	0
CCCn1cnc2c(SCCc3ccccc3)nc(N)nc21	x	54*	-4	-4	x	-5
COc1c(Cl)cc(-c2noc(C)c2C(=O)NCc2ccc3c(c2)OCO3)cc1Cl	0	x	0	71*	-1	0
CCc1ccc[n+](-c2[nH]c(=O)sc2/C=N/N=C(\[O-])c2ccncc2)c1	-4	1	0	-2	-3	0
N#Cc1ccc(S(=O)(=O)N2CCCc3nc(-c4ccccc4)ccc32)cc1	x	x	x	-4	x	x
COC(=O)[C@@]12C[C@@H](CC(=O)NCCCN3CCCC3=O)C(=O)N(Cc3ccco3)C1=CCC(C)(C)C2	x	x	x	-15	x	x
CN(C)CCNC(=O)C(=O)Nc1cc2c3c(c1)CCC(=O)N3CCC2	-3	-2	-2	-4	-4	-1
COc1ccc2oc(C(=O)Nc3ccccn3)c(C)c2c1	-3	-2	-1	x	2	0
COc1ccc(C(CNC(=O)COc2c(C)cc(C)cc2C)N2CCOCC2)cc1 (centres undefined)	0	68*	0	-5	-3	2
O=C(CSC1=NNC(c2ccccn2)S1)Nc1ccccc1 (centres undefined)	-2	x	-4	7	2	0
COC(=O)CN(C(=O)CSc1nnc(-c2cccc(OC)c2)o1)c1ccc(OC)cc1	0	-3	0	-6	4	1
O=C(NC(=S)N1CCN(c2nc(-c3ccccc3)cs2)CC1)c1cncc(Br)c1	-2	x	2	+	-1	0
CC(C)Nc1cc(C(C)(C)C)nc2c(-c3ccccc3)cnn12	-1	133*	2	-2	2	0
C[C@@H]1ON(C)[C@H]2C[C@H]3c4cc(-c5ccc6c(c5)OCO6)ccc4CCN3C[C@@H]12	x	x	x	-4	x	x
COCCC1CCCCN1C(=O)c1cccc(OC2CCN(S(C)(=O)=O)CC2)c1 (centres undefined)	0	-5	4	-2	17*	1
Cc1ccc(OCC(=O)Nc2c(C)ccc3nsnc23)cc1	0	52*	2	-7	0	1
SMILES	CAL PDZ FP-1	CAL PDZ FP-2	Keap1 Nrf2 FP	CaV13 ICDI inh	LANA-H2A inh	LANA DNA inh
COC(=O)Cc1nnn2c1[C@@H](C)[C@@H](c1ccccc1Br)OC[C@@H]2c1ccccc1	x	x	x	-4	x	x
c1ccc(CN(CC2=NCCN2)c2ccccc2)cc1	0	-5	0	-4	6	1
CCOc1ccc(C(=O)NC(=S)Nc2cc(C)ccn2)cc1[N+](=O)[O-]	-3	-4	-1	-2	98*	-1
Oc1ccccc1C=NCCCCCCN=Cc1ccccc1O	0	+	-4	-6	3	-5
Cc1ccc(N2C(=O)C3C(C2=O)C(C(=O)c2ccc(Cl)cc2)N2CCCC32)cc1 (centres undefined)	0	42*	-6	0	-4	-1
Nc1c2ccccc2nc2ccccc12	-5	-5	-5	40*	6	-5
COC(=O)C(C)NC(=O)c1ccc(C(C)(C)C)cc1 (centres undefined)	0	-4	4	-5	6	-2
O=C(Nc1ccc(Cl)c(Cl)c1)c1ccc(Cl)c(Cl)c1	0	-1	-3	-3	0	1
CCC1CCCCN1Cc1c(O)ccc2c(=O)c(-c3ccccc3OC)coc12 (centres undefined)	0	x	-2	-4	-1	-1
CSc1cccc(CN2CCCC(CNC(=O)c3ccco3)C2)c1 (centres undefined)	-1	146*	2	-5	4	1
O=C(O)C1CCCN1c1nc(-c2ccc(Cl)c(Cl)c2)cc(C(F)(F)F)n1 (centres undefined)	-2	91*	-5	-4	-5	1
CC(C)[C@@H](CO)NS(=O)(=O)c1ccc(Br)cc1F	1	1	-2	-4	x	2
Oc1c(Br)cc(/C=N/n2c(-c3ccccc3)n[nH]c2=S)c(O)c1Br	-1	-2	24*	x	-2	24
O=C(NCc1ccccc1)[C@@H]1CCCN1C(=O)[C@H]1CCCN1C(=O)c1ccc(F)cc1F	x	x	x	-10	x	x
O=C(NC(=S)NCc1ccccc1)C1CC1	0	3	-2	-4	16*	0
CC(C)CCc1noc(CN2CCC(CCN3CCCC3=O)CC2)n1	-1	-1	-6	-3	11*	1
Cc1cc(Nc2ccccc2Cl)nc(-c2ccccc2O)n1	x	57*	1	-4	2	2
Cc1ccccc1-n1nnnc1SCC(=O)c1c(N)n(C)c(=O)n(C)c1=O	1	32*	-5	-5	x	-1
COC(=O)c1cc2c(c3c4cc(F)ccc4n(S(=O)(=O)c4cccc(C)c4)c13)C(=O)N(Cc1ccc(C(F)(F)F)cc1)C2	x	x	x	-11	x	x
CN(C)C(CNC(=O)c1ccc(Cl)c(S(=O)(=O)N2CCCCCC2)c1)c1ccccc1 (centres undefined)	-1	x	0	-2	15*	0
COc1ccc(-n2nnnc2/C=C/Nc2cc(C(F)(F)F)ccc2OC)cc1	0	105*	-4	-13	4	1
CCN(CC(=O)Nc1cccc(OC)c1)CC(=O)Nc1ccc(C)cc1Cl	x	66*	-3	-6	3	1

Bioassay records (PubChem BioAssay)
